Assay outcomes from PubChem.
SENP7 inh: SENP7 protease inhibitors, primary screen, biochemical, luminescence, uHTS | inhibition, % at 5 µM | actives 1.5% (n = 330,000) | recombinant SENP7, Z-RLRGG-aminoluciferin luminescence, 40 min | Sentrin-specific protease 7 (Homo sapiens), Q9BQF6 | AID 434973, 2010;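 active = inhibition above about 50% at the single test dose, limit read from the data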;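 also: plate controls were DMSO with enzyme for no effect and no enzyme buffer wells for full effect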
SENP8 block-1: human SENP8 protease inhibitors, primary screen, biochemical, fluorescence, Nedd8 protein substrate, uHTS; Sentrin-specific protease 8 (Homo sapiens), Q96LD8; recombinant SENP8; inhibition, % at 20 µM; actives 0.64% (n = 360,000); AID 602440, 2012; in the data active = inhibition mostly above about 40%, no sharp cut-off; inactive = mostly below about 27%
SENP8 block-2: SENP8 protease inhibitors, primary screen, biochemical, luminescence; inhibition, % at 10 µM; AID 2540, 2010; actives 1.2% (n = 330,000); purified SENP8, Z-RLRGG-aminoluciferin cleavage; Sentrin-specific protease 8 (Homo sapiens), Q96LD8; in the data active = inhibition above about 50%
Apaf1 inhib: inhibitors of human Apaf-1 apoptosome, primary screen, biochemical, DEVD-Rh110 fluorescence, uHTS; reconstituted apoptosome caspase-3 activity; Apoptotic protease-activating factor 1 (Homo sapiens), O14727; actives 0.71% (n = 330,000); inhibition, % at 20 µM; active = inhibition of at least 40% at 20 µM;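 also: plate controls were DMSO wells for no effect and DEVD-CHO caspase inhibitor wells for full effect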
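Assay system: Apoptosome proteins | Medium: pH 7.5 Hepes buffer with CHAPS, BSA, DTT | Also added: Cytochrome c and DEVD-Rh110 substrate | Times: 30 min plus 50 min, RT | Detection: Rhodamine 110 fluorescence at Ex 480/Em 540 nm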
SENP6 inh: SENP6 protease inhibitors, primary screen, biochemical, luminescence, uHTS | actives 1.8% (n = 330,000) | Sentrin-specific protease 6 (Homo sapiens), Q9GZR1 | inhibition, % at 10 µM | Recombinant SENP6 catalytic domain, aminoluciferin luminescence;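 active = inhibition above about 50% at the single tested dose, limit read from the data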;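 also: plate controls were DMSO wells with enzyme for no effect and DMSO wells lacking enzyme for full effect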
Target sequence (Q9GZR1 628-1112 limits assumed): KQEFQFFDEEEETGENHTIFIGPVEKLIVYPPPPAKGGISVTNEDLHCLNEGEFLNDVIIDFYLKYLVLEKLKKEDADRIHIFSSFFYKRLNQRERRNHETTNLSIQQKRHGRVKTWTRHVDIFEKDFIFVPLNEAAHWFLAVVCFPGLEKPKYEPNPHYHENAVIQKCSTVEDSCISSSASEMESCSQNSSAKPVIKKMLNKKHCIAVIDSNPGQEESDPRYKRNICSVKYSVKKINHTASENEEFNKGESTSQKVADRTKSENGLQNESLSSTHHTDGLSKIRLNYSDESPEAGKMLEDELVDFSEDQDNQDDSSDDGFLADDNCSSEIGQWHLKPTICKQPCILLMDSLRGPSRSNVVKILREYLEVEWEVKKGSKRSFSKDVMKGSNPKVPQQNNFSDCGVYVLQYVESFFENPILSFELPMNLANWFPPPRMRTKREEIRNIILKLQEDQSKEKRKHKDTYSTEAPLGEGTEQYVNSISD
UBC13 polyUb: UBC13 polyubiquitin chain formation inhibitors, primary screen, biochemical, TR-FRET, uHTS; AID 485273, 2010; inhibition, % at 20 µM; actives 0.47% (n = 330,000); in the data active = inhibition above about 45%, passing the limit was not always enough
Target sequence (P61088 whole entry, looked up): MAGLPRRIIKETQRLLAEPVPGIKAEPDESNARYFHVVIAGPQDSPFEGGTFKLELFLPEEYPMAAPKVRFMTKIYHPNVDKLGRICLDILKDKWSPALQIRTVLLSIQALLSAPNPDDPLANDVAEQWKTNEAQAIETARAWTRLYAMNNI
Casp3 counter: CASP3 inhibitor validation, counterassay for project on UBE2N polyubiquitination blockers, biochemical, one dose | inhibition, % at 20 µM | Recombinant caspase-3, Caspase-Glo 3/7 luminescence, 60 min | shares compounds with UBC13 polyUb | actives 4% (n = 1,400);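 active = mean inhibition across replicates above about 26%, limit read from the data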;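 also: plate controls were DMSO with caspase-3 for no effect and DMSO wells lacking enzyme for full effect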
UBC13 confirm: UBC13 polyubiquitination inhibitors, single-point retest, confirmation, biochemical, TR-FRET, single concentration | actives 68% (n = 1,400) | shares compounds with UBC13 polyUb | inhibition, % at 10 µM; in the data active = inhibition above about 45%
* marks the source's active call; other numbers are inactive results; i = inactive; ? = inconclusive; nt = no result given. Compounds with a hit are over-represented: about 3.1% of the library has one in this group of screens.

SMILES	SENP7 inh	SENP8 block-1	SENP8 block-2	Apaf1 inhib	SENP6 inh	UBC13 polyUb	Casp3 counter	UBC13 confirm
CCOC(=O)N1C2c3ccccc3C(c3ccccc32)N1C(=O)OCC	nt	-102	nt	nt	nt	nt	nt	nt
CCc1nc2c(OCC3CCCCC3)cccn2c1N(C=O)Cc1ccc(OC)cc1	nt	0	nt	nt	nt	nt	nt	nt
CCc1ccc(OCCNc2cc(N3CCNC(C)C3)ccc2[N+](=O)[O-])cc1 (stereo not drawn)	8	27	-8	75*	0	68*	-4	55*
CCN(C)C1CN(Cc2cn(CCCC(=O)OC)nn2)S(=O)(=O)C1 (stereo not drawn)	nt	13	nt	nt	nt	nt	nt	nt
CCCCN(CC)CCCNC(=O)c1cc2c(=O)n(CC)c3ccccc3c2s1	2	-290	3	5	-1	50*	4	62*
CC(C)NC(=S)N=Nc1c(O)[nH]c2ccc(C(C)C)cc12	5	40	0	19	2	65*	0	74*
CN(C)S(=O)(=O)c1cccc(COc2ncnc3c(Cl)cc(Cl)cc23)c1	-4	15	-7	3	-19	64*	6	76*
OC[C@@H]1CN(Cc2ccc(Cl)cc2)C[C@H](n2cnc3c(NC4CC4)ncnc32)O1	nt	18	nt	nt	nt	nt	nt	nt
Cc1ccc(C)c(S(=O)(=O)c2c[nH]c(=S)[nH]c2=O)c1	-16	19	-7	2	-13	45*	0	?
O=C(CCCN1CCN(c2ccccc2)CC1)c1ccc(F)cc1	nt	20	nt	nt	nt	nt	nt	nt
C[C@@H]1O[C@@H](O[C@H]2[C@H](Oc3cc(O)c4c(c3)O[C@H](c3ccc(O)cc3)CC4=O)O[C@H](CO)[C@@H](O)[C@@H]2O)[C@H](O)[C@H](O)[C@H]1O	1	6	1	-9	9	95*	-7	98*
O=C1c2cccc3cccc(c23)C(=O)N1Cc1cccnc1	-6	-258	-9	-9	-16	65*	0	83*
CCCCN(C)CCNC(=O)c1ccc(Cn2c(=S)[nH]c3ccc(Br)cc3c2=O)cc1	6	10	4	29	-24	48*	34*	48*
C#CCOCCOCCOCCNc1nc(N2CCN(C(=O)CCCCCCCCCCNC(=O)[C@@H](CCSC)n3cc(CCO)nn3)CC2)nc(N2CCN(C(=O)CCCCCCCCCCNC(=O)[C@@H]([C@H](C)O)n3cc(C)nn3)CC2)n1	3	18	2	34	7	22	nt	nt
CC1(C(=O)Nc2ccc3c(c2)OCCO3)CN(S(C)(=O)=O)CC(=O)N1CCc1c[nH]c2ccccc12 (stereo not drawn)	nt	11	nt	nt	nt	nt	nt	nt
CS(=O)(=O)c1ncc(Cl)c(C(=O)Nc2ccc(N3CCOCC3)cc2)n1	1	29	-3	-8	3	45*	11	33
c1ccc(CCNc2ccc3ncc(-c4cccc5ccccc45)n3n2)nc1	nt	i	nt	nt	nt	nt	nt	nt
COc1cc2sc(-c3ccc(S(C)(=O)=O)cc3)c(C(=O)NCc3ccc(C)o3)c2cc1OC	6	i	3	4	-16	46*	5	42
Cn1c2ccc(F)cc2c2nc3ccccc3nc21	6	-158	16	4	34	51*	9	14
O=C(Nc1ccccc1)N1CCN(c2nc(-c3ccccc3)ns2)CC1	1	14	-3	-10	-13	49*	-1	63*
Fc1cccc(-n2cc(-c3ccccc3)c3c(=S)nc[nH]c32)c1	-2	-4	0	10	-5	56*	0	?
O=C(NCCN1CCC(n2c(=O)[nH]c3ccccc32)CC1)N1c2ccccc2Sc2ccccc21	nt	12	nt	nt	nt	nt	nt	nt
COC1=CC(C)C2CC3OC(O)CC4C(C)=C(OC)C(=O)C(C2(C)C1=O)C34C (stereo not drawn)	nt	5	nt	nt	nt	nt	nt	nt
O=C1Nc2cc(C(=O)NCCCN3CCOCC3)ccc2S/C1=C/c1cccc(Cl)c1	-5	-183	-15	13	3	57*	9	72*
Cc1ccc(C(C(=O)NCC2CCCO2)N(C(=O)c2snc(C(N)=O)c2N)c2ccc(C)c(C)c2)o1 (stereo not drawn)	0	-311	-4	15	22	65*	0	70*
SMILES	SENP7 inh	SENP8 block-1	SENP8 block-2	Apaf1 inhib	SENP6 inh	UBC13 polyUb	Casp3 counter	UBC13 confirm
CN(Cc1ccccc1)C(=O)[C@@H]1CCCN1	nt	9	nt	nt	nt	nt	nt	nt
CCN1CCc2nc3sc(C(=O)N4CCc5ccccc5C4)c(N)c3cc2C1	3	-193	2	39	6	-20	nt	nt
Cc1ccc(-n2cc(C(=O)c3ccc4ccccc4c3O)cn2)cc1	1	14	1	-1	4	-3	nt	nt
O=C(NCCN1CCN(c2ccccc2)CC1)c1ccc2c(c1)[nH]c(=S)n1c3ccccc3nc21	5	-73	3	-1	13	47*	2	?
COc1cc(-c2nc3ccc(N4CCN(C)CC4)cc3[nH]2)cc(OC)c1OC	5	-394	0	10	5	45*	-1	37
COc1ccccc1/C=C/c1nc2ccccc2c(=O)o1	nt	-165	nt	nt	nt	nt	nt	nt
CC1(C(=O)Nc2cnc3ccccc3c2)CCN1Cc1cc2ccccc2o1 (stereo not drawn)	nt	0	nt	nt	nt	nt	nt	nt
Cc1ccc(/C=N\NC(=O)C2COc3cc4ccccc4cc3O2)o1 (stereo not drawn)	11	12	-6	4	-30	-11	nt	nt
C[N+](C)(CCOc1ccccc1)Cc1ccccc1 (tested in a mixture with another compound)	2	-41	-4	7	2	-24	nt	nt
COc1ccc(-c2c3c(nc4sc(C(=O)Nc5ccccc5)c(N)c24)CCC3)cc1	6	-278	6	11	9	46*	2	38
O=C(Nc1ccccn1)c1ccccc1	nt	0	nt	nt	nt	nt	nt	nt
CCOc1cc(S(=O)(=O)N(CC)CC)ccc1Cl	3	9	-2	6	-6	8	nt	nt
COc1ccccc1NC(=O)CSc1nc2ccccc2n1C(C)=O	3	-2	0	-3	8	46*	-1	28
COC(=O)CCC(=O)OC1(C)C(=O)C2=COC(c3ccc(OC)cc3)=CC2=C(Br)C1=O (stereo not drawn)	0	nt	13	1	-9	-41	nt	nt
